Experiments:
SGC-7901 = assay: Potency index, ratio of 5-FU IC50 to compound IC50 for human SGC7901 cells; type: functional
Mus musculus [1] = assay: Acute toxicity in ICR mouse assessed as mouse mortality level at 200 to 488.3 mg/kg, ip measured at 1 to 4 hrs post dose; type: organism-based; settings: in vivo
In short: (§1)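 Female ICR mice, 10 per group, single intraperitoneal injection at 488.3, 390.6, 312.5, 250 or 200 mg/kg, or vehicle control. Survival, eating, drinking, body weight and activity were monitored for up to 14 days after dosing. MTD was defined as the highest dose giving no drug-related moribund state or death, with temporary body-weight loss within 20%. LD50 was calculated from mortality.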

SMMC-7721 [2] = assay: Antitumor activity against human SMMC7721 cells xenografted in BALB/c mouse assessed as tumor growth inhibition at 30 mg/kg, ip measured after 19 days relative to control; type: functional; settings: SMMC-7721, ip, 456 h, read-out: TGI
In short: (§2)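 Female BALB/c nude mice, 5-6 weeks old, inoculated subcutaneously with 10^6 SMMC-7721 cells. At 50-100 mm³ tumours, mice were randomized to ip compound (15 or 30 mg/kg), ADM (15 mg/kg) or vehicle, n = 6 per group. Caliper volume ½(L×W²) measured every 3 days to day 19, with body weight monitored. Tumours excised and weighed at the end.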

Mus musculus [3] = assay: Toxicity in BALB/c mouse xenografted with human SMMC7721 cells assessed as effect on body weight at 15 to 30 mg/kg, ip measured after 19 days; type: organism-based; settings: in vivo, 456 h; in short: as §2
Mus musculus [4] = assay: Acute toxicity in ICR mouse assessed as mouse mortality level at 200 to 312.5 mg/kg, ip measured on day 5 to 14 post dose; type: organism-based; settings: in vivo; in short: as §1
SMMC-7721 [5] = assay: Induction of apoptosis in human SMMC7721 cells assessed as apoptotic cells at 0.8 uM after 72 hrs by FITC-Annexin-V/7AAD/propidium iodide staining based flow cytometry relative to control; type: functional
In short: (§3)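 SMMC-7721 cells cultured overnight, then treated in triplicate with 0.2, 0.8 or 3.2 μM, vehicle, or ADM (3.2 μM) for 72 h. Stained with annexin V and PI (methods section: APC-annexin V/7-AAD) for 15 min at room temperature. Mean ± SD of three independent experiments.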

SMMC-7721 [6] = assay: Induction of apoptosis in human SMMC7721 cells assessed as apoptotic cells after 72 hrs by FITC-Annexin-V/7AAD/propidium iodide staining based flow cytometry; type: functional, cell-based; in short: as §3
L02 = assay: Cytotoxicity against human LO2 cells assessed as reduction in cell survival at 0.2 to 5 uM after 72 hrs by MTT assay; type: cell-based; settings: l02, 72 h
In short: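 LO2 normal liver cells in DMEM with 10% FBS, plated at 10^4 cells/mL, adhered overnight. Exposed to graded concentrations for 72 h alongside SMMC-7721. MTT added for the last 4 h, formazan dissolved in DMSO, A570 read. Percent inhibition, mean ± SD of three independent experiments.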

[7] = Acute toxicity in ICR mouse at 200 to 488.3 mg/kg, ip; type: organism-based; settings: in vivo; in short: as §1
HCT-116 = assay: Antiproliferative activity against human HCT116 cells after 72 hrs by MTT assay; type: functional, cell-based; settings: HCT-116, 72 h
In short: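 Cells in DMEM with 10% FBS, 10^4 cells/mL, adhered overnight at 37 °C, 5% CO2. Treated in triplicate with a range of concentrations for 72 h. MTT (5 mg/mL solution) added for the last 4 h, formazan dissolved in DMSO, absorbance read at 570 nm. IC50 calculated from percent inhibition. Mean ± SD of three independent experiments.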

Mus musculus [8] = assay: Acute toxicity in ICR mouse assessed as mouse mortality level at 312.5 mg/kg, ip measured on day 3 post dose; type: organism-based; settings: in vivo; in short: as §1
Mus musculus [9] = assay: Acute toxicity in ICR mouse assessed as effect on eating behaviour at 200 mg/kg, ip measured up to 14 days post dose; type: organism-based; settings: in vivo, 336 h; in short: as §1
[10] = target: Cellular tumor antigen p53 (Homo sapiens) (UniProt P04637); assay: Induction of p53 phosphorylation at Ser15 in human SMMC7721 cells after 72 hrs by Western blot analysis; type: cell-based
Sequence of Cellular tumor antigen p53 (Homo sapiens) (P04637 whole entry, looked up): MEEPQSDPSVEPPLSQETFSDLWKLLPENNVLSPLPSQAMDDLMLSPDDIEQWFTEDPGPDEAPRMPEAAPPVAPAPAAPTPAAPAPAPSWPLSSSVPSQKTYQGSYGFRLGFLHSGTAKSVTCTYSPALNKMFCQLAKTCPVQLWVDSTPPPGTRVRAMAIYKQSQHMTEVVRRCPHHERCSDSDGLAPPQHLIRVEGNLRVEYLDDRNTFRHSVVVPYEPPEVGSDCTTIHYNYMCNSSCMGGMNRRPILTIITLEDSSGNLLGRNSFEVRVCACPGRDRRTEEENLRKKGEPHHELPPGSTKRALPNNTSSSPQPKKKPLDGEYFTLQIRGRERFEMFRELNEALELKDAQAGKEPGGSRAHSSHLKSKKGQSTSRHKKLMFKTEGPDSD
In short: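 SMMC-7721 cells treated with vehicle, compound at 0.2, 0.8 or 3.2 μM, or ADM for 72 h. Lysates immunoblotted for H2AX pS139, p-p53 (Ser15), total p53 and β-actin, with ECL detection. Signals quantified by densitometry relative to β-actin, mean ± SD of three experiments.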

Mus musculus [11] = assay: Acute toxicity in ICR mouse assessed as effect on body weight at 200 mg/kg, ip measured up to 14 days post dose; type: organism-based; settings: in vivo, 336 h; in short: as §1

COc1ccc(Oc2c(/C=N\OCc3c(Cl)c(-c4ccc(Cl)cc4)nn3C)c(C)nn2C)cc1
Ratio IC50 (SGC-7901): 17 - 50 | Activity (Mus musculus [1]): Non-Toxic | inhibition in vivo at 30 mg/kg (SMMC-7721 [2]): 65.3% | Activity (Mus musculus [3]): Non-Toxic | Activity (Mus musculus [4]): Non-Toxic | Activity (SMMC-7721 [5]): 49.2% | Activity (SMMC-7721 [6]): Dose-dependent effect | Activity (L02): Non-Toxic | LD50 [7]: 350 mg/kg | IC50 (HCT-116): 1260 nM | Activity (Mus musculus [8]): Non-Toxic | Activity (Mus musculus [9]): Non-Toxic | Activity [10]: Dose-dependent effect | Activity (Mus musculus [11]): Non-Toxic
